Consider four molecules from ChEMBL document CHEMBL5550111, “Design, synthesis and biological evaluation of aryloxy thiophosphoramidate triesters of anticancer nucleoside analogues” (Bioorg Med Chem, 2024).

Experiment [1] relates to HT-29. Description: Cytotoxicity against human HT-29 cells assessed as inhibition of cell viability incubated for 72 hrs by MTS assay. It counts as functional, cell-based. The settings on record: HT-29, 72 h. A digest of the protocol:
(§1)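 Cells seeded at 0.5 to 100 × 10^3 per well the day before treatment, then exposed for 72 h to 9 serial concentrations (3.16-fold dilutions, top 198 μM), in duplicate. MTS added for a final 4 h at 37 °C and absorbance read. IC50 is the concentration giving 50% loss of viability. MI% is the maximum inhibition over the tested range.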
Background: Tetrazolium assays rely on reduction of a dye to a coloured formazan, in cell work by metabolically active cells.

Experiment [2] has as its system OVCAR-3. Description: Cytotoxicity against human OVCAR-3 cells assessed as maximum inhibition of cell viability upto 198 uM incubated for 72 hrs by MTS assay relative to control. Format: functional. The settings on record: up to 198 µM. Summed up: (§2)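 Cells seeded at 0.5 to 100 × 10^3 per well the day before drug addition, then exposed to compound for 72 h. MTS added afterwards, with a further 4 h at 37 °C, and absorbance read. Tested in duplicate at 9 serial 3.16-fold dilutions, top concentration 198 μM. MI% is the maximum inhibition of viability across the tested range.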

Experiment [3] deals with OVCAR-3. Description: Cytotoxicity against human OVCAR-3 cells assessed as inhibition of cell viability incubated for 72 hrs by MTS assay. The settings on record: OVCAR-3, 72 h. Format: functional, cell-based. A digest of the protocol:
as §1

For experiment [4], the system named is RT112/84. Briefly: Cytotoxicity against human RT112/84 cells assessed as inhibition of cell viability incubated for 72 hrs by MTS assay. It counts as functional, cell-based. To be noted: RT112/84, 72 h. Summed up:
as §1

Experiment [5] concerns SK-MES-1. Description: Cytotoxicity against human SK-MES-1 cells assessed as maximum inhibition of cell viability upto 198 uM incubated for 72 hrs by MTS assay relative to control. It counts as functional. The settings on record: up to 198 µM. A digest of the protocol:
as §2

Experiment [6] concerns MIA PaCa-2. Description: Cytotoxicity against human MIA PaCa-2 cells assessed as maximum inhibition of cell viability upto 198 uM incubated for 72 hrs by MTS assay relative to control. It counts as functional. The settings on record: up to 198 µM. Summed up:
as §2

Experiment [7] deals with HepG2. Briefly: Cytotoxicity against human HepG2 cells assessed as maximum inhibition of cell viability upto 198 uM incubated for 72 hrs by MTS assay relative to control. It counts as functional. To be noted: up to 198 µM. A digest of the protocol: as §2
Experiment [8] deals with SK-MES-1. Description: Cytotoxicity against human SK-MES-1 cells assessed as inhibition of cell viability incubated for 72 hrs by MTS assay. It counts as functional, cell-based. The settings on record: SK-MES-1, 72 h. Summed up:
as §1

The next experiment deals with NCI-H1975. Description: Cytotoxicity against human NCI-H1975 cells assessed as maximum inhibition of cell viability upto 198 uM incubated for 72 hrs by MTS assay relative to control. The settings on record: up to 198 µM. Format: functional. A digest of the protocol: as §2
The test system of experiment [9] is HT-29. Description: Cytotoxicity against human HT-29 cells assessed as maximum inhibition of cell viability upto 198 uM incubated for 72 hrs by MTS assay relative to control. It counts as functional. The settings on record: up to 198 µM. A digest of the protocol:
as §2

Experiment [10] deals with MIA PaCa-2. Description: Cytotoxicity against human MIA PaCa-2 cells assessed as inhibition of cell viability incubated for 72 hrs by MTS assay. It counts as functional, cell-based. To be noted: MIA PaCa-2, 72 h. A digest of the protocol:
as §1

Experiment [11] has as its system RT112/84. Briefly: Cytotoxicity against human RT112/84 cells assessed as maximum inhibition of cell viability upto 198 uM incubated for 72 hrs by MTS assay relative to control. It counts as functional. To be noted: up to 198 µM. Summed up: as §2
For experiment [12], the system named is COLO 205. Briefly: Cytotoxicity against human COLO 205 cells assessed as inhibition of cell viability incubated for 72 hrs by MTS assay. It counts as functional, cell-based. To be noted: COLO 205, 72 h. Summed up:
as §1

The subject of experiment [13] is HepG2. Description: Cytotoxicity against human HepG2 cells assessed as inhibition of cell viability incubated for 72 hrs by MTS assay. It counts as functional, cell-based. To be noted: HepG2, 72 h. A digest of the protocol:
as §1

The subject of experiment [14] is RPMI-8226. Description: Cytotoxicity against human RPMI-8226 cells assessed as maximum inhibition of cell viability upto 198 uM incubated for 72 hrs by MTS assay relative to control. It counts as functional. The settings on record: up to 198 µM. Summed up:
as §2

The subject of experiment [15] is COLO 205. Briefly: Cytotoxicity against human COLO 205 cells assessed as maximum inhibition of cell viability upto 198 uM incubated for 72 hrs by MTS assay relative to control. The settings on record: up to 198 µM. Format: functional. Summed up:
as §2

In experiment [16] the test system is RPMI-8226. Briefly: Cytotoxicity against human RPMI-8226 cells assessed as inhibition of cell viability incubated for 72 hrs by MTS assay. It counts as functional, cell-based. The settings on record: RPMI-8226, 72 h. A digest of the protocol:
as §1

Experiment [17] relates to PC-3. Description: Cytotoxicity against human PC-3 cells assessed as maximum inhibition of cell viability upto 198 uM incubated for 72 hrs by MTS assay relative to control. It counts as functional. To be noted: up to 198 µM. Summed up:
as §2

Experiment [18] deals with A2780. Description: Cytotoxicity against human A2780 cells assessed as maximum inhibition of cell viability upto 198 uM incubated for 72 hrs by MTS assay relative to control. It counts as functional. The settings on record: up to 198 µM. Summed up: as §2
The subject of experiment [19] is PC-3. Description: Cytotoxicity against human PC-3 cells assessed as inhibition of cell viability incubated for 72 hrs by MTS assay. It counts as functional, cell-based. The settings on record: PC-3, 72 h. A digest of the protocol: as §1
Experiment [20] concerns BXPC-3. Briefly: Cytotoxicity against human BXPC-3 cells assessed as maximum inhibition of cell viability upto 198 uM incubated for 72 hrs by MTS assay relative to control. Format: functional. To be noted: up to 198 µM. Summed up: as §2
Experiment [21] concerns BXPC-3. Briefly: Cytotoxicity against human BXPC-3 cells assessed as inhibition of cell viability incubated for 72 hrs by MTS assay. It counts as functional, cell-based. The settings on record: BXPC-3, 72 h. A digest of the protocol: as §1
For experiment [22], the system named is MDA-MB-231. Briefly: Cytotoxicity against human MDA-MB-231 cells assessed as inhibition of cell viability incubated for 72 hrs by MTS assay. It counts as functional, cell-based. To be noted: MDA-MB-231, 72 h. A digest of the protocol: as §1
Experiment [23] has as its system MDA-MB-231. Description: Cytotoxicity against human MDA-MB-231 cells assessed as maximum inhibition of cell viability upto 198 uM incubated for 72 hrs by MTS assay relative to control. Format: functional. To be noted: up to 198 µM. Summed up:
as §2

Experiment [24] deals with PANC-1. Briefly: Cytotoxicity against human PANC-1 cells assessed as maximum inhibition of cell viability upto 198 uM incubated for 72 hrs by MTS assay relative to control. It counts as functional. To be noted: up to 198 µM. A digest of the protocol:
as §2

Experiment [25] deals with A2780. Briefly: Cytotoxicity against human A2780 cells assessed as inhibition of cell viability incubated for 72 hrs by MTS assay. It counts as functional, cell-based. To be noted: A2780, 72 h. Summed up: as §1
Experiment [26] relates to PANC-1. Description: Cytotoxicity against human PANC-1 cells assessed as inhibition of cell viability incubated for 72 hrs by MTS assay. To be noted: PANC-1, 72 h. It counts as functional, cell-based. A digest of the protocol:
as §1

The nature of experiment [27]: Cytotoxicity against human T24/83 cells assessed as inhibition of cell viability incubated for 72 hrs by MTS assay. It counts as functional, cell-based. To be noted: T24/83, 72 h. A digest of the protocol: as §1

In general, IC50 refers to the concentration that inhibits the measured activity by half. Take `Nc1nc(=O)n([C@H]2C[C@H](O)[C@@H](CO)O2)cc1F`: the IC50 in the experiment with HT-29 [1] stood at 130 nM; in the experiment on OVCAR-3 [3] it was 0.74 µM; in the experiment on RT112/84 [4], 90 nM; in the experiment with SK-MES-1 [8], 90 nM; with MIA PaCa-2 [10] it was 300 nM; in the experiment with COLO 205 [12], 20 nM. Moreover, the IC50 with HepG2 [13] came to 53.9 µM; with RPMI-8226 [16] it was 11.8 µM. In addition, the Imax in the experiment on OVCAR-3 [2] came to 58%; in the experiment on SK-MES-1 [5], 67%; with MIA PaCa-2 [6], 85%; with HepG2 [7], 67%; in the experiment with NCI-H1975 it was 91%; in the experiment on HT-29 [9], 83%. For the same molecule, the figures for the Imax in the experiment on RT112/84 [11], in the experiment on RPMI-8226 [14] and in the experiment with COLO 205 [15] were 67%, 100% and 88%, respectively.
In the case of `C[C@H](NP(=O)(OC[C@H]1O[C@@H](n2ccc(N)nc2=O)C(F)(F)[C@@H]1O)Oc1ccccc1)C(=O)OCc1ccccc1` (stereo partly drawn) [FOSGEMCITABINE PALABENAMIDE], the Imax with PC-3 [17] is reported as 65%; in the experiment on OVCAR-3 [2], 16%; with A2780 [18] it was 76%; in the experiment on BXPC-3 [20] it was 64%; with MDA-MB-231 [23] it was 71%; with SK-MES-1 [5], 79%. Moreover, the Imax in the experiment on MIA PaCa-2 [6] was determined as 69%; in the experiment with HepG2 [7] it was 57%; in the experiment with PANC-1 [24] it was 45%; in the experiment on HT-29 [9], 64%; with RT112/84 [11], 79%; with COLO 205 [15], 72%. Moreover, the half-maximal inhibitory concentration (IC50) amounted to 480 nM in the experiment on HT-29 [1]; 119 µM in the experiment on OVCAR-3 [3]; 1090 nM with PC-3 [19]; 330 nM with BXPC-3 [21]; 1000 nM with MDA-MB-231 [22]; 110 nM in the experiment with RT112/84 [4]. Further, the IC50 in the experiment on SK-MES-1 [8] was 110 nM; in the experiment on A2780 [25], 270 nM; in the experiment on MIA PaCa-2 [10], 120 nM; with COLO 205 [12], 1820 nM; in the experiment on PANC-1 [26], 3960 nM; in the experiment with HepG2 [13], 1.16 µM. For the same molecule, in experiment [27], the 50% inhibitory concentration (IC50) came to 50 nM.
As to `C[C@H](NP(=O)(OC[C@H]1O[C@@H](n2cc(F)c(=O)[nH]c2=O)C[C@@H]1O)Oc1cccc2ccccc12)C(=O)OCc1ccccc1` (stereo partly drawn) [FOSIFLOXURIDINE NAFALBENAMIDE], the IC50 in the experiment with HT-29 [1] is 520 nM; with OVCAR-3 [3], 6.91 µM; with RT112/84 [4], 320 nM; with SK-MES-1 [8], 320 nM; with MIA PaCa-2 [10] it was 1470 nM; in the experiment with COLO 205 [12], 140 nM. The IC50 was 24.5 µM with HepG2 [13] and 5.9 µM in the experiment with RPMI-8226 [16]. In addition, the Imax in the experiment on OVCAR-3 [2] stood at 92%; in the experiment on SK-MES-1 [5], 77%; in the experiment with MIA PaCa-2 [6] it was 96%; with HepG2 [7] it was 62%; in the experiment on NCI-H1975, 72%; in the experiment with HT-29 [9], 81%. Besides, the Imax is given as 77% with RT112/84 [11] and 93% in the experiment with RPMI-8226 [14].
On to `Nc1ccn([C@@H]2O[C@H](CO)[C@@H](O)C2(F)F)c(=O)n1` [GEMCITABINE], for which the Imax with PC-3 [17] is recorded as 61%; in the experiment on OVCAR-3 [2], 35%; in the experiment with A2780 [18] it was 85%; in the experiment with BXPC-3 [20], 79%; in the experiment on MDA-MB-231 [23] it was 74%; with SK-MES-1 [5] it was 88%. Also, the Imax with MIA PaCa-2 [6] came out at 68%; in the experiment with HepG2 [7], 53%; with PANC-1 [24], 43%; in the experiment with HT-29 [9] it was 64%; in the experiment on RT112/84 [11], 88%; in the experiment on COLO 205 [15] it was 86%. Moreover, the concentration for half-maximal inhibition (IC50) was 70 nM with HT-29 [1]; 67.2 µM in the experiment with OVCAR-3 [3]; 460 nM in the experiment on PC-3 [19]; 1810 nM with BXPC-3 [21]; 3700 nM in the experiment on MDA-MB-231 [22]; 1220 nM with RT112/84 [4]. Also, the IC50 in the experiment with SK-MES-1 [8] was determined as 1220 nM; in the experiment with A2780 [25], 320 nM; in the experiment with MIA PaCa-2 [10], 40 nM; in the experiment with COLO 205 [12], 110 nM; with PANC-1 [26] it was 680 nM; in the experiment with HepG2 [13], 16.7 µM. Moreover, in experiment [27], the half-maximal inhibitory concentration (IC50) was less than 20 nM.
